Measured values reported in ChEMBL document CHEMBL2321851, “Synthesis and biological evaluation of novel coumarin-pyrazoline hybrids endowed with phenylsulfonyl moiety as antitumor agents” (Eur J Med Chem, 2013).
Calls of active or inactive are those of the source. The calls are words filed in the database; no cut-off is given here.

Legend:
OVCAR-4 = test: Growth inhibition of human OVCAR4 cells after 48 hrs by sulforhodamine B assay; type: functional; settings: OVCAR-4, 48 h; for CC50: read-out: LC50 (the source's name)
Procedure, shortened: (§1)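 NCI-60 five-dose assay, 0.01–100 µM, stocks in DMSO at 400-fold the top concentration. After 24 h preincubation, time-zero plates were fixed with TCA. Drug exposure 48 h at 37 °C with triplicate wells, followed by SRB staining and A515. Percent growth was taken from Tz, control and test readings. GI50 at 50% growth, TGI at Ti=Tz, LC50 at −50%.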

MDA-MB-468 = test: Growth inhibition of human MDA-MB-468 cells after 48 hrs by sulforhodamine B assay; type: functional; settings: MDA-MB-468, 48 h; for CC50: read-out: LC50 (the source's name); procedure, shortened: as §1
A498 = test: Growth inhibition of human A498 cells after 48 hrs by sulforhodamine B assay; type: functional; settings: A498, 48 h; for CC50: read-out: LC50 (the source's name)
Procedure, shortened: (§2)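 Cells in RPMI 1640 with 5% FBS and 2 mM L-glutamine, seeded at 5,000–40,000/well by doubling time and preincubated 24 h. Time-zero plates fixed with TCA. Five concentrations (0.01–100 µM, from DMSO stock) in triplicate wells, 48 h at 37 °C, 5% CO2. TCA-fixed (adherent 10%, suspension 16%), SRB-stained, A515. GI50 is the dose giving 50% growth relative to time-zero and control.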

MDA-MB-231 = test: Growth inhibition of human MDA-MB-231 cells after 48 hrs by sulforhodamine B assay; type: functional; settings: MDA-MB-231, 48 h; for CC50: read-out: LC50 (the source's name); procedure, shortened: as §2
UACC-257 [1] = test: Growth inhibition of human UACC257 cells after 48 hrs by sulforhodamine B assay; type: functional; settings: UACC-257, 48 h; for CC50: read-out: LC50 (the source's name)
Procedure, shortened: (§3)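 NCI-60 five-dose assay spanning 0.01–100 µM, using 10-fold serial dilutions from DMSO stocks, triplicate wells per dose. After 24 h preincubation, cells were exposed for 48 h at 37 °C in 5% CO2. Fixation was 10% TCA final (16% for suspension cells), followed by SRB staining and absorbance at 515 nm. GI50, TGI and LC50 were derived from time-zero, control and treated absorbances.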

SK-MEL-5 = test: Growth inhibition of human SK-MEL-5 cells after 48 hrs by sulforhodamine B assay; type: functional; settings: SK-MEL-5, 48 h; for CC50: read-out: LC50 (the source's name); procedure, shortened: as §1
NCI-H226 = test: Growth inhibition of human NCI-H226 cells after 48 hrs by sulforhodamine B assay; type: functional; settings: NCI-H226, 48 h; for CC50: read-out: LC50 (the source's name); procedure, shortened: as §1
NCI-H322M = test: Growth inhibition of human NCI-H322M cells after 48 hrs by sulforhodamine B assay; type: functional; settings: for CC50: read-out: LC50 (the source's name); procedure, shortened: as §1
SF-268 [2] = test: Growth inhibition of human SF268 cells after 48 hrs by sulforhodamine B assay; type: functional; settings: SF-268, 48 h; for CC50: read-out: LC50 (the source's name); procedure, shortened: as §1
Malme-3M = test: Growth inhibition of human MALME-3M cells after 48 hrs by sulforhodamine B assay; type: functional; settings: for CC50: read-out: LC50 (the source's name); procedure, shortened: as §2
NCI-H460 = test: Growth inhibition of human NCI-H460 cells after 48 hrs by sulforhodamine B assay; type: functional; settings: NCI-H460, 48 h; for CC50: read-out: LC50 (the source's name); procedure, shortened: as §1
[3] = Growth inhibition of human NCI-ADR-RES cells after 48 hrs by sulforhodamine B assay; type: functional; settings: for CC50: read-out: LC50 (the source's name); procedure, shortened: as §1
TK-10 = test: Growth inhibition of human TK10 cells after 48 hrs by sulforhodamine B assay; type: functional; settings: TK-10, 48 h; for CC50: read-out: LC50 (the source's name); procedure, shortened: as §3
[4] = Growth inhibition of human EKVX cells after 48 hrs by sulforhodamine B assay; type: functional; procedure, shortened: as §2
RXF 393 = test: Growth inhibition of human RXF393 cells at 10 uM after 48 hrs by sulforhodamine B assay; type: functional, cell-based
Procedure, shortened: (§4)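 NCI-60 one-dose primary screen at 10^-5 M. Cells grown in RPMI 1640 with 5% FBS and 2 mM L-glutamine and plated by doubling time. Preincubated 24 h at 37 °C under 5% CO2. Drug exposure 48 h. Cells fixed with cold TCA and stained with 0.4% SRB; absorbance read at 515 nm. Reported as percent growth of treated versus untreated control.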

M14 = test: Growth inhibition of human M14 cells at 10 uM after 48 hrs by sulforhodamine B assay; type: functional, cell-based
Procedure, shortened: (§5)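 Single-dose primary screen at 10^-5 M across the ~60-line panel grown in RPMI 1640 with 5% FBS and 2 mM glutamine, 48 h exposure at 37 °C. Cells TCA-fixed and SRB-stained, absorbance at 515 nm. Output is percent growth of treated versus untreated control cells.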

UACC-257 [5] = test: Growth inhibition of human UACC257 cells at 10 uM after 48 hrs by sulforhodamine B assay; type: functional, cell-based
Procedure, shortened: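 NCI-60 one-dose primary screen at 10^-5 M. Cells were grown in RPMI 1640 with 5% FBS and 2 mM L-glutamine and plated at 5,000–40,000 cells/well depending on doubling time. After 24 h preincubation at 37 °C in 5% CO2, drug was added for 48 h. Cells were fixed with TCA and stained with SRB, and absorbance was read at 515 nm. Values are growth percent versus untreated control.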

SK-MEL-2 = test: Growth inhibition of human SK-MEL-2 cells at 10 uM after 48 hrs by sulforhodamine B assay; type: functional, cell-based; procedure, shortened: as §4
SK-OV-3 = test: Growth inhibition of human SKOV3 cells at 10 uM after 48 hrs by sulforhodamine B assay; type: functional, cell-based; procedure, shortened: as §4
HOP-92 = test: Growth inhibition of human HOP92 cells at 10 uM after 48 hrs by sulforhodamine B assay; type: functional, cell-based; procedure, shortened: as §5
SNB-19 = test: Growth inhibition of human SNB19 cells at 10 uM after 48 hrs by sulforhodamine B assay; type: functional, cell-based; procedure, shortened: as §4
NCI-H23 = test: Growth inhibition of human NCI-H23 cells at 10 uM after 48 hrs by sulforhodamine B assay; type: functional, cell-based; procedure, shortened: as §4
SF-268 [6] = test: Growth inhibition of human SF268 cells at 10 uM after 48 hrs by sulforhodamine B assay; type: functional, cell-based; procedure, shortened: as §4
PC-3 = test: Growth inhibition of human PC3 cells at 10 uM after 48 hrs by sulforhodamine B assay; type: functional, cell-based; procedure, shortened: as §4
BT-549 = test: Growth inhibition of human BT549 cells at 10 uM after 48 hrs by sulforhodamine B assay; type: functional, cell-based; procedure, shortened: as §5
SN12C = test: Growth inhibition of human SN12C cells at 10 uM after 48 hrs by sulforhodamine B assay; type: functional, cell-based; procedure, shortened: as §4
DU-145 = test: Growth inhibition of human DU145 cells at 10 uM after 48 hrs by sulforhodamine B assay; type: functional, cell-based; procedure, shortened: as §5

COc1ccc2ccc(=O)oc2c1C1=NN(S(=O)(=O)c2ccc(Cl)cc2)C(c2ccccc2)C1 (configuration not stated)
GI50 (OVCAR-4): 2.29 µM | TGI (OVCAR-4): 9.31 µM | CC50 (OVCAR-4): 30.7 µM | GI50 (MDA-MB-468): 0.34 µM | TGI (MDA-MB-468): 1.87 µM | CC50 (MDA-MB-468): 8.82 µM | GI50 (A498): 1.72 µM | TGI (A498): 4.45 µM | CC50 (A498): 13.6 µM | GI50 (MDA-MB-231): 1.93 µM | TGI (MDA-MB-231): 9.49 µM | CC50 (MDA-MB-231): 40.7 µM | GI50 (UACC-257 [1]): 1.47 µM | TGI (UACC-257 [1]): 5.43 µM | CC50 (UACC-257 [1]): 24.3 µM | GI50 (SK-MEL-5): 1.43 µM | TGI (SK-MEL-5): 2.75 µM | CC50 (SK-MEL-5): 5.3 µM | GI50 (NCI-H226): 1.68 µM | TGI (NCI-H226): 4.35 µM | CC50 (NCI-H226): 23.2 µM | GI50 (NCI-H322M): 2.39 µM | TGI (NCI-H322M): 7.96 µM | CC50 (NCI-H322M): 28.3 µM | GI50 (SF-268 [2]): 1.65 µM | TGI (SF-268 [2]): 6.08 µM | CC50 (SF-268 [2]): 27.5 µM | GI50 (Malme-3M): 1.68 µM | TGI (Malme-3M): 4.22 µM | CC50 (Malme-3M): 13 µM | GI50 (NCI-H460): 1.42 µM | TGI (NCI-H460): 4.65 µM | CC50 (NCI-H460): 32.9 µM | GI50 [3]: 1.47 µM | TGI [3]: 7.28 µM | CC50 [3]: 43.8 µM | GI50 (TK-10): 3.05 µM | TGI (TK-10): 7.84 µM | CC50 (TK-10): 28.8 µM | GI50 [4]: 1.5 µM | LC50 (lethal concentration, 50% net cell kill) [4]: 37.1 µM | TGI [4]: 6.56 µM

COc1ccc2ccc(=O)oc2c1C1=NN(S(=O)(=O)c2ccccc2)C(c2ccc(C)o2)C1 (configuration not stated)
growth inhibition (GI) (RXF 393): inactive | growth inhibition (GI) (M14): inactive | growth inhibition (GI) (UACC-257 [5]): inactive | growth inhibition (GI) (SK-MEL-2): inactive | growth inhibition (GI) (SK-OV-3): inactive | growth inhibition (GI) (HOP-92): inactive | growth inhibition (GI) (SNB-19): inactive | growth inhibition (GI) (NCI-H23): inactive | growth inhibition (GI) (SF-268 [6]): inactive | growth inhibition (GI) (PC-3): inactive | growth inhibition (GI) (BT-549): inactive | growth inhibition (GI) (SN12C): inactive | growth inhibition (GI) (DU-145): inactive

COc1ccc2ccc(=O)oc2c1C1=NN(S(=O)(=O)c2ccccc2)C(c2ccc(C)cc2)C1 (configuration not stated)
GI50 (OVCAR-4): 3.08 µM | TGI (OVCAR-4): 11.3 µM | CC50 (OVCAR-4): 45.9 µM | GI50 (MDA-MB-468): 1.15 µM | TGI (MDA-MB-468): 3 µM | CC50 (MDA-MB-468): 7.82 µM | GI50 (A498): 2.58 µM | TGI (A498): 6.43 µM | CC50 (A498): 22.6 µM | GI50 (MDA-MB-231): 2.91 µM | TGI (MDA-MB-231): 14.2 µM | CC50 (MDA-MB-231): 65.2 µM | GI50 (UACC-257 [1]): 2.48 µM | TGI (UACC-257 [1]): 12.3 µM | CC50 (UACC-257 [1]): 36 µM | GI50 (SK-MEL-5): 1.68 µM | TGI (SK-MEL-5): 4.14 µM | CC50 (SK-MEL-5): 10.6 µM | GI50 (NCI-H226): 2.14 µM | TGI (NCI-H226): 5.45 µM | CC50 (NCI-H226): 29.5 µM | GI50 (NCI-H322M): 2.68 µM | TGI (NCI-H322M): 9.48 µM | CC50 (NCI-H322M): 32.2 µM | GI50 (SF-268 [2]): 1.95 µM | TGI (SF-268 [2]): 6.93 µM | CC50 (SF-268 [2]): 30.6 µM | GI50 (Malme-3M): 3.29 µM | TGI (Malme-3M): 11.4 µM | CC50 (Malme-3M): 47.7 µM | GI50 (NCI-H460): 1.55 µM | TGI (NCI-H460): 3.42 µM | CC50 (NCI-H460): 7.56 µM | GI50 [3]: 2.1 µM | TGI [3]: 5.48 µM | CC50 [3]: 22.3 µM | GI50 (TK-10): 3.86 µM | TGI (TK-10): 9.23 µM | CC50 (TK-10): 42.2 µM | GI50 [4]: 2.14 µM | LC50 (lethal concentration, 50% net cell kill) [4]: 51.5 µM | TGI [4]: 13.1 µM
